Activity calls are given as the source filed them. The calls are words filed in the database; no cut-off is given here.
Experiments:
[1] = Induction of H2S generation assessed as Cmax at 150 uM incubated at 37 degC and pH 5 by fluorescence spectrophotometry; assay type: functional
Method in brief: (§1)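 Donor at 150 µM final, mixed with 200 µM sulfonyl-azide fluorescent probe in buffer/acetonitrile (1:9) at set pH. Cuvette held in a water bath at 22 °C or 37 °C, with fluorescence read three times at intervals. H2S was quantified from a Na2S standard curve (0–200 µM, probe 200 µM).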

H9c2 [2] = experiment: Cardioprotective activity against H2O2- induced toxicity in rat H9c2 cells assessed as increase in survival rate at 50 uM incubated for 8 hrs co-treated with 50 uM H2O2 measured after 24 hrs by MTT assay relative to control; assay type: functional
Method in brief: (§2)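 H9c2 cardiomyocytes injured with H2O2 (50, 200 or 400 µM) for 8 h together with compound (10–100 µM). Survival rate measured against the H2O2 model group. Six independent experiments, mean ± sd.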

H9c2 [3] = experiment: Cytoprotective activity against H2O2-induced toxicity in rat H9c2 cells assessed as increase in SOD level at 10 to 100 uM pretreated with H202 for 8 hrs followed by compound addition measured after 24 hrs; assay type: functional, cell-based; conditions: dose microM 10-100, time 8.0 hrs
[4] = Toxicity in Wistar rat assessed as effect on WBC level at 0.01 mmol/kg, ip, administered daily for 14 days (reference value: 5.82 10^9/L); conditions: in vivo, 336 h, time 14 day
RAW264.7 [5] = experiment: Anti-inflammatory activity in mouse RAW264.7 cells assessed as inhibition of LPS-induced NO production at 100 uM preincubated for 4 hr followed by LPS addition and measured after 24 hrs relative to control; assay type: functional
Method in brief: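 RAW264.7 cells exposed to LPS 1 µg/mL with compound (20 and 100 µM) for 24 h. Nitrite in medium measured by Griess reagent, […], against a sodium nitrite standard curve (0–100 µM). Four parallel groups, mean ± SD.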

H9c2 [6] = experiment: Cardioprotective activity against H2O2- induced toxicity in rat H9c2 cells assessed as effect on cell morphology at 50 uM incubated for 8 hrs co-treated with 50 uM H2O2 measured after 24 hrs […]; assay type: functional, cell-based
Method in brief: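 H9c2 cells in 24-well plates treated with H2O2 (50, 200 or 400 µM) for 8 h plus compound 50 µM, 24 h total. Cells were stained with Giemsa for 30 min and morphology examined by microscopy.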

[7] = Toxicity in Wistar rat assessed as damaged glomeruli, marked gaps and swollen proximal convoluted tubules at 0.01 mmol/kg, ip administered for 14 days; assay type: organism-based; conditions: in vivo, 336 h, time 14 day
Method in brief: (§3)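 Wistar rats (6/group) dosed ip daily for 14 days with compound in 10% DMSO; vehicle controls received 10% DMSO. Liver, kidney and spleen were fixed in 4% glutaraldehyde, sectioned, H-E stained and examined microscopically.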

H9c2 [8] = experiment: Cardioprotective activity against H2O2- induced toxicity in rat H9c2 cells assessed as decrease in MDA level at 10 to 100 uM pretreated with H202 for 8 hrs followed by compound addition measured after 24 hrs; assay type: functional, cell-based; conditions: dose microM 10-100, time 8.0 hrs
[9] = Induction of H2S generation assessed as half life at 150 uM incubated at 22 degC and pH 7.4 by fluorescence spectrophotometry; assay type: functional; method in brief: as §1
[10] = Toxicity in zebrafish embryos assessed as embryo malformation rate at 20 uM measured after 96 hpf relative to control; design: species or system Danio rerio; conditions: in vivo
[11] = Cytotoxicity against mouse RAW264.7 cells assessed as cell viability at 20 to 100 microM after 24 hrs by MTT assay; assay type: cell-based; conditions: dose 20-100 µM, read-out: Activity
Method in brief: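 RAW264.7 macrophages in high-glucose DMEM with 10% heat-inactivated FBS, 37 °C, 5% CO2. LPS 1 µg/mL with or without compound (20 and 100 µM) for 24 h. Then MTT 4 h, formazan dissolved in DMSO, A570, expressed as % of control.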

[12] = Toxicity in Wistar rat assessed as congested central venous and hepatic sinuses and swollen hepatocytes at 0.01 mmol/kg, ip administered for 14 days; assay type: organism-based; conditions: in vivo, 336 h, time 14 day; method in brief: as §3
[13] = Toxicity in zebra fish assessed as decrease in survival rate at <=20 uM measured after 120 hpf by microscopic analysis relative control; design: species or system Danio rerio; conditions: zebrafish
Method in brief: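 Wild-type AB zebrafish embryos were checked at 4 hpf, and normally developed ones were used. There were 100 embryos per group, split into three replicates, one per well in 200 µL solution under sealing film. Mortality was recorded at 24–168 hpf. Vehicle control was DMF diluted 1:1000. Values are mean ±SD of three independent experiments.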

RAW264.7 [14] = experiment: Anti-inflammatory activity in mouse RAW264.7 cells assessed as inhibition of LPS-induced TNFalpha production at 20 uM preincubated for 4 hr followed by LPS addition and measured after 24 hrs relative to control; assay type: functional, cell-based
Method in brief: (§4)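 RAW264.7 cells given LPS 1 µg/mL with compound for 24 h, then lysed in RIPA and centrifuged. Protein was set to 0.1 mg/mL by BCA and mouse cytokine levels measured by sandwich ELISA kit. Four parallel groups, mean ± SD.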

[15] = Induction of H2S generation assessed as half life at 150 uM incubated at 37 degC and pH 7.4 by fluorescence spectrophotometry; assay type: functional; method in brief: as §1
RAW264.7 [16] = experiment: Anti-inflammatory activity in mouse RAW264.7 cells assessed as inhibition of LPS-induced IL-10 production at 20 uM preincubated for 4 hr followed by LPS addition and measured after 24 hrs; assay type: functional, cell-based; method in brief: as §4
[17] = Retention time of compound in serum by LC-MS analysis; assay type: physicochemical, cell-free
Method in brief: (§5)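 Compound incubated in PBS pH 7.4 or in serum, sampled every 12 h over 36 h, and analysed by LC-MS for parent and product peaks.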

[18] = Induction of H2S generation assessed as Cmax Induction of H2S generation assessed as Cmax at 150 uM incubated at 37 degC and pH 7.4 by fluorescence spectrophotometry; assay type: functional; method in brief: as §1
[19] = Drug metabolism in Wistar rat heart homogenate assessed as metabolite formation incubated for 36 hrs by LC-MS; assay type: ADME, tissue-based; conditions: tissue homogenate
[20] = Retention time of compound in PBS by LC-MS analysis; assay type: physicochemical; conditions: buffer; method in brief: as §5
[21] = Kinetic Solubility of compound; assay type: physicochemical
H9c2 [22] = experiment: Cardioprotective activity against H2O2- induced toxicity in rat H9c2 cells assessed as increase in survival rate at 50 uM incubated for 8 hrs co-treated with 400 uM H2O2 measured after 24 hrs by MTT assay relative to control; assay type: functional; method in brief: as §2
[23] = Toxicity in zebrafish embryos assessed as embryo malformation rate at 1 to 20 uM measured after 96 hpf relative to control; design: species or system Danio rerio; conditions: in vivo
[24] = Drug metabolism in Wistar rat kidney homogenate assessed as metabolite formation incubated for 36 hrs by LC-MS; assay type: ADME, tissue-based; conditions: tissue homogenate
[25] = Solubility of compound in water; assay type: physicochemical; conditions: buffer

| SMILES | Cmax [1] | Activity (H9c2 [2]) | Activity [4] | Activity (H9c2 [6]) | Activity [7] | T1/2 [9] | viability at 24 h [11] | Activity [12] | Activity [13] | T1/2 [15] | Retention_time [17] | Cmax [18] | further results |
| --- | --- | --- | --- | --- | --- | --- | --- | --- | --- | --- | --- | --- | --- |
| O=C([O-])[C@H](Cc1cc2ccccc2[nH]1)NP([O-])(=S)c1ccccc1.[Li+].[Li+] (some centres not stated) | 124 µM | 25.5% | 4.01 10^9/L | Active | Toxic | 6.97 min | 70% | Toxic | 50% | 3.07 min | 8.06 min | 124 µM | Activity (H9c2 [3]): Active; inhibition at 100 µM (RAW264.7 [5]): 50%; Activity (H9c2 [8]): Active; Activity [10]: 5%; Activity (RAW264.7 [14]): Active; Activity (RAW264.7 [16]): Active |
| S=P1(c2ccccc2)NCCCO1 (configuration not stated) | 35.8 µM | 17.1% | 3.23 10^9/L | Active | Toxic | 36.8 min | 70% | Toxic | 50% | 35.7 min | 9.647 min | 26.5 µM | Drug metabolism [19]: Metabolite_Detected; Retention_time [20]: 9.649 min; Kinetic_solubility [21]: Soluble; Activity (H9c2 [22]): 5.1%; Activity [23]: 2%; Drug metabolism [24]: Metabolite_Detected; solubility [25]: Insoluble |

From ChEMBL document CHEMBL4665656, “Toxicity, bioactivity, release of HS in vivo and pharmaco-kinetics of HS-donors with thiophosphamide structure” (Eur J Med Chem, 2019)
